Source: PubChem BioAssay
CAL PDZ FP-1: CAL PDZ (human) peptide binding inhibition; purified CAL PDZ, TMR-peptide fluorescence polarization, 1 h; inhibition, % at 24.9 µM; 0.92% of 300,000 active;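 active means mean inhibition of at least 30% with at least half of replicates also reaching 30%; inconclusive means no clear call, values can overlap the other calls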;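 further: 0% = DMSO neutral control and 100% = excess unlabeled competitor peptide PRC23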
S100A4 inh HTS: blocks human S100A4 binding to myosin IIA peptide. P26447. S100A4/TAMRA-MyoIIA peptide fluorescence polarization. 0.14% of 360,000 active. inhibition, % at 10.7 µM. AID 652163;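 active means mean inhibition of at least 70% across replicates, with every replicate also reaching that level; inconclusive means mean inhibition reaches 70% but some replicates fall short; inactive means mean inhibition below 70%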
Target sequence (P26447 whole entry, looked up): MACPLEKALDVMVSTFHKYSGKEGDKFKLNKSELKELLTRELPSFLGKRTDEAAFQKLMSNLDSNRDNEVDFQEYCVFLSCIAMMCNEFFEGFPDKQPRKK
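Test system: S100A4 monomer protein. Medium: HEPES buffer with Ca2+, pH 7.2. Reagent: fluorescent myosin IIA peptide, 5 nM. Compound dosing: single-point compound testing. Timing: 5 min between mix addition and reading. Benchmarks: DMSO neutral and TFP positive wells.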
SIRT5 inh: inhibitors of human sirtuin-5 desuccinylase; 1.1% of 330,000 active; Q9NXA8; Purified SirT5, succinyl-peptide AMC, trypsin-coupled fluorescence; inhibition, % at 15 µM; AID 652115; in the data active means inhibition above about 15%; inconclusive means no clear call, values can overlap the other calls
Target sequence (Q9NXA8 whole entry, looked up): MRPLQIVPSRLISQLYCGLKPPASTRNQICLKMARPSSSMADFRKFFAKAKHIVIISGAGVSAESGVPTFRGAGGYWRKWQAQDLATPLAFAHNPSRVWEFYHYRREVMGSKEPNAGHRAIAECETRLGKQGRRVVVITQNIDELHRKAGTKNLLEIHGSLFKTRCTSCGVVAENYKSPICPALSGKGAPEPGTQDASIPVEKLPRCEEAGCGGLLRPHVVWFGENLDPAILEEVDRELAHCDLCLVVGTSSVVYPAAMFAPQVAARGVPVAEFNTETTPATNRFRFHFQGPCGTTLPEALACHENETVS
CAL PDZ FP-2: human CAL PDZ-peptide interaction inhibition | Q9HD26 | 0.02% of 330,000 active | purified CAL PDZ, TMR-peptide fluorescence polarization, 1 h | inhibition, % at 20 µM;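 active means highest replicate inhibition of at least 40%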;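 further: plate controls were DMSO neutral control wells for no effect and unlabeled competitor peptide control wells for full effect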
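System: tagged CAL PDZ domain. Schedule: 1 h room-temperature incubation prior to read. Signal: fluorescence polarization (mP). Measure: percent inhibition from loss of millipolarization.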
ERAP1 HTS inh: inhibitors of human ERAP1 aminopeptidase; recombinant ERAP1, Leu-AMC fluorescence, 60 min; inhibition, % at 10.7 µM; 0.15% of 340,000 active;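 active means mean replicate inhibition of at least 30%, or all replicates individually reaching that 30% level; inactive means mean below 30% and not every replicate reaching it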;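 further: 0% = neutral control wells and 100% = L-leucinethiol positive control wells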
DENV2 CPE rescue: DENV2-induced cell death inhibition; DENV2-infected cells, cytopathic effect rescue, plate reader; CPE inhibition, % at 9.99 µM; 1.7% of 350,000 active; AID 651640; in the data active means CPE inhibition above about 20%, passing the limit was not always enough; inconclusive means no clear call, values can overlap the other calls; tested in BHK-21 cells;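 further: 0% = median of neutral control wells and 100% = median of positive control wells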
* = called active by the depositor; ? = inconclusive; / = no result shown; ! = not active in a repeat. A selection: hits, their analogues and other compounds. The true share with any hit is near 2.9%.

SMILES	CAL PDZ FP-1	S100A4 inh HTS	SIRT5 inh	CAL PDZ FP-2	ERAP1 HTS inh	DENV2 CPE rescue
O=C(Nc1ccccc1Oc1ccsc1C(=O)O)c1ccccc1F	-1	-4	-3	-1	-3	2
O=C(c1ccc(F)cc1)N1CC2(C1)[C@H](c1ccccc1)[C@H](CO)N2Cc1ccccn1	/	-7	0	/	-14	8
CCC(C)N(C(=O)COC(=O)c1nc2nc(C)cc(C)n2n1)C1CCS(=O)(=O)C1 (centres undefined)	1	-12	3	2	88*	10
COc1ccc(CCC(=O)OCC(=O)c2ccc[nH]2)cc1OC	-5	2	0	-1	6	0
CCc1c(-c2ccccc2)ncn1Cc1cccc(-c2ccccc2)c1	/	0	/	/	-6	1
C[C@H]1CN([C@@H](C)CO)S(=O)(=O)c2ccc(C#CC(C)(C)O)cc2O[C@@H]1CN(C)Cc1ccc(-c2ccccc2)cc1	/	-7	20*	/	2	10
Cc1cc2cc(CNC(=O)Nc3ccc(Cl)c(Cl)c3)ccc2n1C	-4	80*	0	-1	-3	12
O=C(C[C@H]1CC[C@H](NC(=O)Nc2ccc(C(F)(F)F)cc2)[C@H](CO)O1)NCc1cccc(F)c1	/	13	3	/	-3	8
CO[C@@H](CN(C)C(=O)c1ccc2c(c1)OCO2)[C@H](C)CN([C@H](C)CO)S(=O)(=O)c1ccc(C)cc1	/	-9	0	/	2	2
CC1=C(C(=O)N(C(C)C)C(C)C)CC(CC(=O)NC2CCCC2)C(=O)N1CCCN1CCCC1=O (centres undefined)	/	1	-5	/	0	12
S=C(NCc1ccccc1)NC1CCCc2ccccc21 (centres undefined)	0	-4	112*	-1	-1	1
O=C(C[C@H]1C[C@H]2c3cc(NC(=O)NC4CCCC4)ccc3O[C@H]2[C@@H](CO)O1)NCc1ccc(Cl)cc1	/	-5	2	/	0	8
C[C@@H]1CN([C@@H](C)CO)C(=O)c2cc(C#CC3(O)CCCC3)cnc2O[C@@H]1CN(C)C(=O)Cc1ccncc1	/	-40	-4	/	-4	2
N#C[C@@H]1[C@@H](c2ccc(C#Cc3ccccc3F)cc2)[C@@H](CO)N1C(=O)C1CCC1	/	-3	3	/	-1	51*
Cc1ccccc1-c1nc(CS(=O)(=O)CC(=O)NCCCN2CCCC2)c(C)o1	-1	-4	17*	0	8	-3
CC(C)CC#Cc1cnc2c(c1)C(=O)N([C@H](C)CO)C[C@@H](C)[C@H](CN(C)Cc1ccccc1F)O2	/	15	3	/	2	7
O=S(=O)(c1cccc(F)c1)N1CC[C@@H]2[C@H]1c1cc(C#Cc3cccc(F)c3)ccc1N[C@@H]2CO	/	/	/	/	/	7
CCC(=O)N1CC2(C1)[C@@H](c1ccc(-c3cccc(F)c3)cc1)[C@@H](CO)N2CC1CC1	/	0	-1	/	1	20*
C[C@H]1CN([C@@H](C)CO)C(=O)c2cc(C3=CCCCC3)cnc2O[C@@H]1CN(C)C(=O)c1ccc2c(c1)OCO2	/	3	6	/	-2	-8
CCN1CCN(CCc2nc3cc(NC(=O)COc4ccc(Cl)cc4)ccc3n2C)CC1	2	2	-4	-2	2	25*
C[C@@H]1CCCCO[C@@H](CN(C)S(=O)(=O)c2cccs2)[C@@H](C)CN([C@@H](C)CO)C(=O)c2cc(NC(=O)c3ccccc3)ccc2O1	/	/	/	/	/	2
COc1ccc(C(CNC(=O)COc2c(C)cc(C)cc2C)N2CCOCC2)cc1 (centres undefined)	68*	-10	-1	0	-2	-1
N#C/C(=C\c1ccc(C(=O)O)cc1)c1nc2sc3c(c2c(=O)[nH]1)CCCC3	-1	-3	20*	-2	2	1
CC(C)C[C@@H](CO)N1CCN(Cc2cccc(C#N)c2)CCC1=O	0	3	/	0	/	20*
CCOC(=O)C1CCN(C(=O)C2CCC(=O)N(Cc3cccc(C(F)(F)F)c3)C2)CC1 (centres undefined)	-3	3	-6	-2	3	-2
SMILES	CAL PDZ FP-1	S100A4 inh HTS	SIRT5 inh	CAL PDZ FP-2	ERAP1 HTS inh	DENV2 CPE rescue
Cc1cccc(N(C(=O)Cn2nnc3ccccc32)C(C(=O)NC(C)(C)C)c2ccsc2)c1 (centres undefined)	-2	-4	8	-1	0	24*
C[C@@H]1CCCCO[C@H](CN(C)C)[C@@H](C)CN([C@H](C)CO)C(=O)c2cc(NS(=O)(=O)c3cccs3)ccc2O1	/	9	-1	/	-1	-10
Cc1nc(C(F)(F)F)ccc1C(=O)N1CCC1(C)C(=O)NS(C)(=O)=O (centres undefined)	/	0	/	/	1	-2
COc1ccccc1S(=O)(=O)N(C)C[C@H]1Oc2cc(C#CCC(C)C)ccc2S(=O)(=O)N([C@@H](C)CO)C[C@@H]1C	/	6	1	/	6	103*
Cc1onc(-c2c(Cl)cccc2Cl)c1C(=O)N1CCN(c2ccccc2)CC1	2	-3	-3	-3	-1	4
C/C=C/c1ccc([C@H]2[C@@H](CO)N(C(=O)C3CCC3)C23CN(C(=O)NC(C)C)C3)cc1	/	-52	-6	/	2	10
O=[N+]([O-])c1cccc(S(=O)(=O)N2CCN(S(=O)(=O)N3CCOCC3)CC2)c1	-4	-1	16*	-2	1	-1
COc1ccc(NC(=O)CSc2nnnn2-c2ccc(OC)cc2)cc1	0	/	/	-2	/	/
COc1cccc(-c2ccc([C@H]3[C@H](CO)N4C(=O)CN(C(=O)NC(C)C)C[C@@H]34)cc2)c1	/	7	-5	/	2	4
Cc1ccc(S(=O)(=O)Nc2ccc3c(c2)C(=O)N([C@@H](C)CO)C[C@H](C)[C@H](CN(C)C(=O)CCC(F)(F)F)OCCCC[C@H](C)O3)cc1	/	-5	17*	/	3	-2
C[C@@H]1CN([C@H](C)CO)C(=O)c2c(c3ccccc3n2C)-c2ccccc2CO[C@H]1CN(C)Cc1ccc2c(c1)OCCN2C	/	3	0	/	-7	28*!
